{
  "source": "the RNAGym collection of RNA variant scans (doi:10.1126/science.aae0568)",
  "parents": {"B1": {"name": "tRNA (parent)", "chain": "GUUCCGUUGGCGUAAUGGUAACGCGUCUCCCUCCUAAGGAGAAGACUGCGGGUUCGAGUCCCGUACGGAACG"}},
  "note": "Fewer inactive variants are shown than the library holds.",
  "data": [
    {"variants_of": "B1", "assay": "yeast fitness relative to wild type (ratio to wild type); higher = fitter; tRNA-Arg(CCU), competitive growth, 37 C, YPD", "outline": "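Variants of the tRNA-Arg(CCU) gene were chemically synthesised with a 3% per-site mutation rate across 69 sites and placed at the native genomic locus in Saccharomyces cerevisiae. Six parallel replicates of the pooled strains were competed in YPD at 37°C for 24 hours, and gene amplicons from the start and end populations were read by 100-nucleotide paired-end sequencing. Darwinian fitness relative to wild type was derived from changes in genotype frequencies. Genotypes required ≥ 100 starting reads, and estimates < 0.5 were set to 0.5.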", "values": [
      {"variant": "GUUCCGUUGGGGUAAUGGUAACGCGUCUCCCUCUUAAGGAGAAGACUGCGGGUUCGAGUCCCGUACGGAACG", "yeast fitness": 0.672},
      {"variant": "GUUCCGUUGGCGUAAUGGUAGCGCGUCUCCCUCCCAAGGAGAAGACUGCGGGUUCGAGUCCCCUACGGAACG", "yeast fitness": 0.536},
      {"variant": "GUUCCGAUGACGUAAUGGUAACGCGUCUCCGUCCUAAGGAGAAGACUGCGGGUUCGAGUCCCGUACGGAACG", "yeast fitness": "≤ 0.5"},
      {"variant": "GGUCCGUUGGCGUAAUGGUAACGCGUCUCCCUCGUAAGGAGAAGAUUCCGGGUGCGAGUCCCGUACGGAACG", "yeast fitness": 0.709},
      {"variant": "GUUCCGUUGGCGUAAUGGUAAAACGUCUCCCUUGUAAGGAGAAGACUGCGAGUUCGAGUCCCGUACGGAACG", "yeast fitness": "≤ 0.5"},
      {"variant": "GUUCCGUUGGCGUAAUGGUAACGGGUCUCCCUCCUAAGGAGACGACUGCGGGUUCGAGUCCUGUGCGGAACG", "yeast fitness": "≤ 0.5"},
      {"variant": "GUUCCGCUGGCGUAAUGGUAACGCGUCUCCUUCCUAAGGAGAAGACUGCGGGUUCGAGUCCCGUACGGAACG", "yeast fitness": 0.954},
      {"variant": "GUUCAGUUGGCGUAAUGGUGACGCGUCUCCCUCCUAAGGAGAAGACUGCGGGUUCGAGUCCCGUACGGAACG", "yeast fitness": 0.933},
      {"variant": "GUUCCGUUGGCGUAAUGGUAACGCGUCUCCCUCCUAAGGAGAACACCGCGGGUUCGAGUCCCGUACGGAACG", "yeast fitness": 0.822},
      {"variant": "GUACCGUUGGCCCAAUGGUAACGCGUCUCCCUCCUAAGGAGAAGACUGCGGGUUCGAGUCCCGUACGGUACG", "yeast fitness": 1.13},
      {"variant": "GUUCCGUUGGCGUAAUAGUAACGCGUCUCCCUCCUAAGGAGAAGACUGCGGGUUCAAGUCCCGUAGGGAACG", "yeast fitness": "≤ 0.5"},
      {"variant": "GUUGCGUUGGCGUAAUGGUAACGCGUCUCUCUCCUAAGGAGAAGACUGUGGGUUCGAGUCCCGUACGGAACG", "yeast fitness": 0.604},
      {"variant": "GUUCCGUUGACGUAAUGGUCACGCGUGUCCCUCCUAAGGGGAAGACUGCGGGUUCCAGUCCCGUACGGAACG", "yeast fitness": "≤ 0.5"},
      {"variant": "GUUCCGUUGGCGUAAUGGUAAAGCGUCUCCCUCCUAAGGAGAAGACCGCGGGUUCGAGUCCCGUACGGAACG", "yeast fitness": 0.882},
      {"variant": "GUUCCGUUGGCGUAAUGGUAGCGCGUCUCCCUCCUAAGGAGUAGACUGCGGGUUCGAGUCCCGUACGGAACG", "yeast fitness": 0.839},
      {"variant": "GUUCCGUUGGCGUUAUGGUAACGCGUCUCCCUCCUAAGGAGAAGACUGCGGGUUCGAGUCCCAUACGGAACG", "yeast fitness": "≤ 0.5"},
      {"variant": "GUUCCAUUGGCAUAAUGGUAACGCGUCUCCCUCCUAAGGAAAAGACUGCGGGUUCGAGUCCCGUUCGGAACG", "yeast fitness": 0.547},
      {"variant": "GUUUCGUUGGCGUAAUGGUAACGCGUCUCCCUCCUAAGGAACAGACUGCGGGUUCGAGUCCCGUACGGAACG", "yeast fitness": "≤ 0.5"},
      {"variant": "GUUCCGUUGGCGUAAUGGUAAGGCGUCUCGCUCCUAAGGAGAAGACUGCGGGUUCGAGGCCCGUACGGAACG", "yeast fitness": "≤ 0.5"},
      {"variant": "GUUCCGUUGGCGUAGUGGUAACGCGUCUCUCUCCUAAGGAGAAGACUGCGGGUUCGAGUCCCGUACGGACCG", "yeast fitness": 0.615},
      {"variant": "GUUCCGUUGGCGUAAUGGUAACGCGUCUCCCUCCUAGGGAGAAGUCUGCGGGUUCGAGACCCGUACGGAACG", "yeast fitness": "≤ 0.5"},
      {"variant": "GUUCCGCUGGCGUUAUGGUAACGCGUCUCCCUCCUAAGGAGAAGACUGCGGGUUCGAGUCCCGUCCGGAACG", "yeast fitness": "≤ 0.5"},
      {"variant": "GUUCCGUUGGCGUAAUGGUAAUGCGUCUCUCUUCUAAGGAGAAGCCUGCGGGUUCCAGUCCCGUACGCAACG", "yeast fitness": "≤ 0.5"},
      {"variant": "GUUCCGUUGGCGUAAUGGUAACGCGUCCCCCUCCUAAGGAAAAGACUGCGGGUUCGUGUCCCGUAGGGAACG", "yeast fitness": "≤ 0.5"},
      {"variant": "GUUCCGUUGGCGUAAUGGUAACGCGUCUCCCUCCUAAGGAGAAGACUGCGGGCUCGCGUCCCGUAUGGAACG", "yeast fitness": "≤ 0.5"},
      {"variant": "GUUCCGUUGGCGUAAAGGUAACGCGUCUCUCUCCUAAGGAGUAGACUGCGGGUUCGAGUCCCGUACGGAACG", "yeast fitness": 0.618},
      {"variant": "GUUCCGUUGGCGUAAUGGUAAGCCGUACCCCUCCUAAGGAGAAGACUGCGGGUUCGAGUCCCGUACAGAGCG", "yeast fitness": "≤ 0.5"},
      {"variant": "GUUCCGUUGGCGUAAUGGUAACGCGUCGCCCUCUUAAGGAGAAGUCUGCGGGUUCGAGUCCCGUACGGAACG", "yeast fitness": 0.52},
      {"variant": "GUUCCGUUGCCGUAAUGGUAACGCGUCUCCCUGCUAAGGAGAAGACUGCGGGCUUGAGUCCCGUACGGAGCG", "yeast fitness": "≤ 0.5"},
      {"variant": "GUUCUGUUGGCGUAAUGGUAAAGCGUCUCCCUCCUAAGGAGAAGACUGCGGGUUCGAGUCUCGUCCGGAACG", "yeast fitness": "≤ 0.5"},
      {"variant": "GUUGCGUUGGCGUAAUGGUGACGCGUAUCCCUCCUAAGGAGAAGAUUGCGGGUUCGAGUCCCGUUCGGAACG", "yeast fitness": "≤ 0.5"},
      {"variant": "GUUCUGUUGGCGUAAUGGUUACGCGUCUCCCUCCUAAGGCGAAGACUGCGGGUUCGAGUCCCGUACGGAACG", "yeast fitness": "≤ 0.5"},
      {"variant": "GUUCCGUUGGCGUAAUGGUACCGCGCCUCCCUCCUAAGGGGAAGACCGCGGGUUCGAGUCCCGUACGGAACG", "yeast fitness": "≤ 0.5"},
      {"variant": "GUUGCCUGGGCGUAAUAGUAACACGUCUCCCUCCUAAGGAGAAGAGUGCGGGUUCGAGUACCGUACGGAACG", "yeast fitness": 0.567},
      {"variant": "GUUUCGUUGGCGUAAUGGUAACGGGUCUCCCUCCUAAGGAGAAGACUGCGGGUUCGGGUCCCGUACGGAACG", "yeast fitness": "≤ 0.5"},
      {"variant": "GUUCCGUUGGCGUAAUGGUAACGCGACUCUCUCCUAAGGAGAAGACUGCGGGUUCGAGUCCCGUACGGAACG", "yeast fitness": 0.787},
      {"variant": "GUUCCGUUGGCGUAAUGGUAACGCGUCUCCCUCCUAACGACAAGACUGCGGGUUCGAGUCCCGUACGGACCG", "yeast fitness": 0.553}
    ]}
  ]
}
